Experimental findings from ChEMBL document CHEMBL1154720, “Synthesis and biological evaluation of novel 4-hydroxybenzaldehyde derivatives as tyrosinase inhibitors” (Eur J Med Chem, 2010) are described below.

In data set [1] the target is T1, Tyrosinase (Agaricus bisporus, UniProt O42713).
T1 sequence (O42713 whole entry): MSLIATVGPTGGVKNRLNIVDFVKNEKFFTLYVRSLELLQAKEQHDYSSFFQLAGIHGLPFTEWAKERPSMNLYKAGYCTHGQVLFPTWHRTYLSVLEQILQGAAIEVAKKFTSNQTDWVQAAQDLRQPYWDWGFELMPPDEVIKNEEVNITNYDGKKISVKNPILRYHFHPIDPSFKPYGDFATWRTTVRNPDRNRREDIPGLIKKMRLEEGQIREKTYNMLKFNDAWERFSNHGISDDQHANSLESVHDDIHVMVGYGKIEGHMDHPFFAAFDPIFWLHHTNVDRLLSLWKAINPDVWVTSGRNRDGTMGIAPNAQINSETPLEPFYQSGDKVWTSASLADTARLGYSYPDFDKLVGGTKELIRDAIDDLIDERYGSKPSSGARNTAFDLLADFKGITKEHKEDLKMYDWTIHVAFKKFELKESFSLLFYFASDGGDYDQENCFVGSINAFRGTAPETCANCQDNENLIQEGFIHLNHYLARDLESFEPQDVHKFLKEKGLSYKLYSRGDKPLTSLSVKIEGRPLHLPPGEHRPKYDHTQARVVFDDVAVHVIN
The data set can be described thus: Inhibition of mashroom tyrosinase assessed as oxidation of L-DOPA by spectrophotometry. The essentials:
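Mushroom tyrosinase diphenolase activity with L-DOPA as substrate. Compounds dissolved in DMSO and diluted with phosphate buffer pH 6.8, final DMSO 2.0%. Thirty units of enzyme pre-incubated with compound in 50 mM phosphate buffer (pH 6.8) for 10 min at 25 °C. Triplicate per concentration. IC50 interpolated from log concentration–inhibition curves (at least eight points), mean of three experiments.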

Data set [2] deals with T1, Tyrosinase. The data set can be described thus: Inhibition of mushroom tyrosinase assessed as oxidation of L-DOPA by Lineweaver-Burke plot analysis. The essentials: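 Kinetics use the same pre-incubation (10 min, 25 °C, 50 mM phosphate pH 6.8) and measurement time as the IC50 assay, with three inhibitor concentrations per compound including zero and L-DOPA varied. Initial velocity taken from absorbance change over time. Lineweaver–Burk plots were drawn, and KI was obtained from a secondary plot of intercept versus inhibitor concentration.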

For data set [3], the system named is Mus musculus. Nature of the data set: Toxicity in mouse at 1600 mg/kg/day, po measured for 20 days. Format: organism-based. The arrangement: route oral. The following applies: in vivo, 480 h. The essentials: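 Ten specific-pathogen-free mice, 4 weeks old, acclimated for one week at 20 ± 2 °C and 50 ± 10% relative humidity, weighing 20 ± 2 g. Mice were fasted 4 h, then given a single oral gavage in carboxymethyl cellulose (10 ml/kg; dosing solution 160 mg/ml). Vehicle served as negative control. Clinical signs and mortality were followed 20 days, then organs were examined at autopsy.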

Structures are written as SMILES.

Broadly, the IC50 is the midpoint of a concentration-inhibition curve. As to `COC(=O)C(Cc1ccccc1)NC(=O)COc1ccc(C=O)cc1` (stereo not drawn), the IC50 in data set [1] came out at 480 µM.

For the molecule `CCCCOCCOc1ccc(C=O)cc1`, in data set [1], the IC50 stood at 3260 µM.

On to `O=Cc1ccc(OCC(O)CO)cc1` (stereo not drawn), for which the IC50 in data set [1] was determined as 1260 µM. On the same count and under the same terms, under `O=Cc1ccc(OCCO)cc1` stands 2550 µM; under `COC(=O)C(CCSC)NC(=O)COc1ccc(C=O)cc1` (stereo not drawn), 400 µM. The Ki is the dissociation constant of the complex between target and ligand, obtained from inhibition or displacement. On to `COC(=O)C(C)NC(=O)COc1ccc(C=O)cc1` (stereo not drawn), for which the Ki in data set [2] was 125 µM. Also, in data set [1], the concentration for half-maximal inhibition (IC50) was 160 µM. Take `COCCOCCOc1ccc(C=O)cc1`: the IC50 in data set [1] was 900 µM. For `COCCCCOc1ccc(C=O)cc1`, the IC50 in data set [1] is 620 µM. As for `CCOP(=O)(OCC)OCCOc1ccc(C=O)cc1`, the IC50 in data set [1] is 550 µM. For `COC(=O)C(CC(C)C)NC(=O)COc1ccc(C=O)cc1` (stereo not drawn), in data set [1], the concentration for half-maximal inhibition (IC50) worked out at 1650 µM. For `COP(=O)(OC)OCCOc1ccc(C=O)cc1`, in data set [2], the Ki came to 36.8 µM. Further, the Activity entry in data set [3] was “Non-toxic”. Moreover, the IC50 in data set [1] is 59 µM.

Take `COCC(O)COc1ccc(C=O)cc1` (stereo not drawn): the IC50 in data set [1] was 750 µM.

Consider `O=Cc1ccc(OCCOP(=O)(O)O)cc1`, for which the IC50 in data set [1] was 820 µM. In the case of `CCC(C)C(NC(=O)COc1ccc(C=O)cc1)C(=O)OC` (stereo not drawn), the IC50 in data set [1] was 460 µM. As to `COC(=O)C1CCCN1C(=O)COc1ccc(C=O)cc1` (stereo not drawn), in data set [1], the IC50 came out at 760 µM. For `COC(=O)C(Cc1ccc(O)cc1)NC(=O)COc1ccc(C=O)cc1` (stereo not drawn), in data set [1], the IC50 worked out at 220 µM. For `COC(=O)CNC(=O)COc1ccc(C=O)cc1`, in data set [2], the inhibitory constant (Ki) came to 117 µM. Further, the IC50 in data set [1] worked out at 170 µM. On to `COC(=O)C(Cc1c[nH]c2ccccc12)NC(=O)COc1ccc(C=O)cc1` (stereo not drawn), for which the Ki in data set [2] was 54 µM. In addition, the IC50 in data set [1] is 110 µM. `COCCOc1ccc(C=O)cc1`: the half-inhibitory concentration (IC50) in data set [1] was 660 µM. `O=Cc1ccc(OCOC(CO)CO)cc1`: the IC50 in data set [1] worked out at 270 µM. Consider `O=Cc1ccc(OCOCCO)cc1`, for which the IC50 in data set [1] amounted to 370 µM. The same measure, in the same setting: under `O=Cc1ccc(OCC2CO2)cc1` (stereo not drawn) stands 590 µM. As for `O=Cc1ccc(OCCOC(=O)CCC(=O)O)cc1`, the IC50 in data set [1] worked out at 620 µM.
